Source: PubChem
TRPC4 agonist = opens the mouse TRPC4 cation channel; B-score at 10 µM; HEK293 TRPC4beta/mu-opioid, Fluo4 calcium fluorescence; hits give high values; 310,000 tested, 0.49% active;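 active means B-score above 5 SD of library B-scores, and initial fluorescence ratio not above library mean plus 5 SD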;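 further: positive B-score marks a calcium rise read as TRPC4 activation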
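Assay system – TRPC4beta and mu-opioid receptor HEK293 stable cells · Measured by – Fluo4 fluorescence, kinetic · Schedule – dye loading 45 min room temperature, 110 s kinetic read · Read-out – B-scored integrated calcium fluorescence ratio · Controls – buffer and maximal DAMGO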
TRPC4 potent = TRPC4 (mouse) allosteric potentiation | Q9QUQ5 | HEK293 TRPC4beta/mu-opioid, DAMGO EC20, Fluo-4 Ca2+ flux; hits give high values | B-score at 10 µM | 310,000 tested, 0.42% active | AID 2227;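 active means B-score of calcium response area above 5 SD of library B-scores, with initial fluorescence ratio within 5 SD of library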
TRPC4 inh = blocks the mouse TRPC4 cation channel. Q9QUQ5. HEK293 TRPC4beta/mu-opioid, DAMGO-evoked Fluo4 calcium flux; hits give low values. B-score at 10 µM. 300,000 tested, 0.39% active. AID 2247;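 active means B-score over 3 SD under the library average, no early fluorescence shift, positive overall ratio signal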
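Assay system: TRPC4beta/mu-opioid receptor HEK293 cell line; compound dosing: single concentration per test compound; detection: Fluo4 Ca2+ flux fluorescence; evaluation: per-well B score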
TRPC6 inh = mouse TRPC6 channel inhibition; Q61143; HEK293-TRPC6, membrane potential dye, ACh-evoked depolarization; hits give low values; B-score at 10 µM; 310,000 tested, 1.1% active;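 active means B-score under library mean minus 3 SD, initial fluorescence not abnormally high, positive integrated signal ratio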;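 further: B-score derived from integrated fluorescence ratio over the kinetic read; more negative B-score means stronger inhibition of depolarization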
TRPC6 act = mouse TRPC6 channel activation; Q61143; 310,000 tested, 0.13% active; HEK293-TRPC6 membrane potential dye fluorescence; hits give high values; B-score at 10 µM;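 active means B-score of the integrated fluorescence ratio above library mean plus 3 SD, and starting fluorescence ratio within library mean plus 5 SD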;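 further: higher score means more depolarization so channel activation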
TRPC4 spec 2 = second selectivity test of TRPC6 inhibitors: effect on mouse TRPC4 | HEK293 TRPC4/MOR, membrane potential dye fluorescence; channel activated by saturating DAMGO dose | 920 tested, 42% active | inhibition, % at 10 µM | shares compounds with TRPC6 inh;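 active means compounds whose fluorescence signal differed from control wells by over 3 SD, either direction, in both duplicate plates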
TRPC4 spec = mouse TRPC4 off-target activity of TRPC6 inhibitors | shares compounds with TRPC6 inh | HEK293 TRPC4/mu-opioid, membrane potential fluorescence | activity change, negative = inhibition, % at 10 µM | 920 tested, 61% active;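 active means rise or fall in signal beyond 3 SD of buffer-only wells in both replicate plates, either sign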;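 further: integrated kinetic ratio of fluorescence range over baseline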
HEK293 MPD ctr 2-1 = second check of TRPC6 inhibitor effects in parental HEK293 cells; shares compounds with TRPC6 inh; parental HEK293 membrane potential dye fluorescence; maximal acetylcholine challenge after compound addition; signal change vs control, % at 10 µM; 920 tested, 31% active;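 active means membrane potential signal moving either way by over 3 SD of the maximum-effect control, in both duplicate plates, meaning non-specific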
HEK293 MPD ctr-1 = checks TRPC6 inhibitor effects in parental HEK293 cells; parental HEK293 membrane potential dye fluorescence; 920 tested, 60% active; shares compounds with TRPC6 inh; membrane potential signal change, % at 10 µM;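 active means membrane potential signal shifting up or down by more than 3 SD of buffer-only wells, on both duplicate plates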
HEK293 MPD ctr-2 = parental HEK293 nonspecific activity of TRPC6 modulators; shares compounds with TRPC6 inh; membrane potential dye fluorescence; membrane potential signal change, % at 10 µM; 2,400 tested, 51% active; AID 488924;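 active means membrane potential signal moves up or down beyond 5 SD from buffer-only wells, on both duplicate plates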
HEK293 MPD ctr 2-2 = parental HEK293 nonspecific activity of TRPC6 modulators, second screen. membrane potential dye fluorescence; after compound, maximal acetylcholine stimulation. shares compounds with TRPC6 inh. 2,400 tested, 14% active. inhibition, % at 10 µM;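 active means membrane potential signal drops by more than 5 SD from the mean control signal, in both duplicate plates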
TRPC4 ctr mod = tests whether TRPC6 modulators also affect mouse TRPC4; shares compounds with TRPC6 inh; HEK293 TRPC4/mu-opioid, membrane potential fluorescence; percent change from control (negative = decrease, positive = increase), % at 10 µM; 2,400 tested, 69% active; AID 488927;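 active means membrane potential signal moved up or down beyond 5 SD of buffer control wells, in both duplicate plates, actives on both sides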
TRPC4/MOR inh 2 = second check of whether TRPC6 modulators also affect mouse TRPC4. shares compounds with TRPC6 inh. HEK293 TRPC4/mu-opioid, membrane potential dye fluorescence; stimulated with maximal-effect DAMGO. inhibition, % at 10 µM. 2,400 tested, 55% active;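 active means drop in membrane potential signal beyond 5 SD of the control wells in both duplicate plates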;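 further: TRPC4 counter screen for TRPC6 hits run under conditions tuned for TRPC6 not TRPC4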
TRPC6 block conf = confirmation of mouse TRPC6 inhibitors | shares compounds with TRPC6 inh | HEK293-TRPC6, membrane potential dye, ACh-evoked depolarization | inhibition, % at 10 µM | 3,300 tested, 43% active | AID 488960;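 active means fluorescence ratio falls more than 5 SD below the full-stimulation control mean, in both duplicate runs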;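 further: integrated fluorescence ratio of peak minus minimum over baseline after agonist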
TRPC6 act confirm = mouse TRPC6 activator confirmation; activation, % at 10 µM; shares compounds with TRPC6 inh; 2,800 tested, 11% active; HEK293-TRPC6 membrane potential dye fluorescence, FDSS;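 active means ratio signal rise beyond 5 SD above unstimulated control wells' mean, seen in both duplicate runs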
Large screens that a line does not name were inactive (follow-up assays come after a bar, where shown). An excerpt weighted towards active compounds, which were near 2.3% of everything screened.

COc1cc2c(cc1OC)C(c1ccccc1)=NCC2	none
O=C(c1cccs1)N1CCN(C23CC4CC(CC(C4)C2)C3)CC1	TRPC6 inh -6.3 | HEK293 MPD ctr-2 114% | HEK293 MPD ctr 2-2 inactive | TRPC4 ctr mod 18% | TRPC4/MOR inh 2 inactive | TRPC6 block conf 44%
COc1ccc(NC(=O)CCCCCN2C(=O)[C@@H]3Cc4ccccc4CN3C2=O)cc1Cl	TRPC6 inh -7.4 | HEK293 MPD ctr-2 inactive | HEK293 MPD ctr 2-2 inactive | TRPC4 ctr mod inactive | TRPC4/MOR inh 2 inactive | TRPC6 block conf inactive | TRPC6 act confirm inactive
CCc1nnc(NC(=O)CSc2nnc(CCc3nc4ccccc4[nH]3)n2C)s1	none
COc1ccccc1OCC(=O)NCCS(=O)(=O)N1CCN(c2ccccc2)CC1	TRPC6 inh -7.5 | TRPC4 spec 2 inactive | TRPC4 spec inactive | HEK293 MPD ctr 2-1 inactive | HEK293 MPD ctr-1 inactive | TRPC6 block conf inactive | TRPC6 act confirm inactive
CCc1ccc(/C=C2\SC(=S)N(CCCC(=O)Nc3ccccn3)C2=O)cc1	none
COc1ccc(C(c2nnnn2C(C)(C)C)N2CCN(c3nc4ccccc4s3)CC2)cc1 (stereo not given)	none
OCCNc1c2ccccc2nc2ccccc12	TRPC6 inh -9.5 | HEK293 MPD ctr-2 -233% | HEK293 MPD ctr 2-2 inactive | TRPC4 ctr mod -38% | TRPC4/MOR inh 2 46% | TRPC6 block conf 56% | TRPC6 act confirm inactive
Cc1ccc(C(=O)OCCc2sc[n+](Cc3ccccc3)c2C)cc1	TRPC6 inh -9.43 | TRPC4 spec 2 inactive | TRPC4 spec -11.6% | HEK293 MPD ctr 2-1 31.0% | HEK293 MPD ctr-1 -170.0% | TRPC6 block conf 79.8% | TRPC6 act confirm inactive
O=C(NCc1ccccc1F)c1ccc2c(c1)OCCO2	none
CCCn1c2ccccc2c2cnn(CC(=O)NCCCN3CCN(c4ccccc4)CC3)c(=O)c21	TRPC6 inh -5.3 | HEK293 MPD ctr-2 134% | HEK293 MPD ctr 2-2 inactive | TRPC4 ctr mod 8.0% | TRPC4/MOR inh 2 74% | TRPC6 block conf inactive
CN1CCC(OC(c2ccccc2)c2ccccc2)CC1	TRPC6 inh -6.61 | TRPC4 spec 2 inactive | TRPC4 spec 8.7% | HEK293 MPD ctr 2-1 -5.0% | HEK293 MPD ctr-1 10.5% | TRPC6 block conf 65.8%
